Data: ChEMBL document CHEMBL5678801, “A benzothiophene inhibitor of mitogen-activated protein kinase-activated protein kinase 2 inhibits tumor necrosis factor alpha production and has oral anti-inflammatory efficacy in acute and chronic models of inflammation” (J Pharmacol Exp Ther, 2010)
pIC50, pKi: −log10 of the molar value.

Columns and labels:
[1] = Inhibition of TNFalpha production in LPS induced human Whole blood cell preincubated with compound for 1 hr followed by LPS induction and measured after 4 hrs; format: functional, cell-based
Summary of the method: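 Human whole blood was stimulated with LPS 100 ng/ml for 4 h. Plasma TNFα was read by MSD kit. Three separate experiments in duplicate, mean ±S.E.M. IC50 by 4-parameter nonlinear regression.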

[2] = Cytotoxicity against human Whole blood cell assessed as reduction in cell viability at upto 20 uM; format: toxicity, cell-based
[3] = Cytotoxicity against human PBMC cells assessed as reduction in cell viability at upto 20 uM; format: toxicity, cell-based
[4] = Inhibition of IL-1 beta production in LPS induced human Whole blood cell preincubated with compound for 1 hr followed by LPS induction and measured after 16 hrs; format: functional, cell-based
Summary of the method: (§1)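 Human whole blood was stimulated ex vivo with LPS 100 ng/ml. Plasma cytokines were read by MSD 4-plex: TNFα at 4 h; IL-1β, IL-6 and IL-8 at 16 h. Data are means ±S.E.M. of two independent experiments in duplicate, three donors. IC50 by 4-parameter nonlinear regression.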

[5] = Clearance in Sprague-Dawley rat plasma at 1 mg/kg measured upto 24 hrs by LC-MS/MS analysis; format: ADME, organism-based
Summary of the method: (§2)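 Male Sprague-Dawley rats (275-300 g), carotid-catheterized and acclimated overnight. Dosing was i.v. at 1 mpk (n=2) in 70% saline/20% PEG-400/10% ethanol, or oral at 3 mpk (n=3) as a suspension in 0.5% HPMC/Tween. Plasma drug was measured by LC-MS/MS. Cmax and Tmax were read from individual profiles. t½ came from the terminal log-linear slope and AUC by the linear trapezoidal rule. CL = dose/AUC0-∞, Vdss = CL×MRT, F = dose-normalized AUC po/iv.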

[6] = target: MAP kinase-activated protein kinase 2 (Homo sapiens, UniProt P49137); experiment: Binding affinity to recombinant N-terminal truncated MK2 (45 to 371 residues) (unknown origin) expressed in Escherichia coli assessed as inhibition constant measured after 15 mins by surface plasmon resonance spectroscopy analysis
Sequence of MAP kinase-activated protein kinase 2 (P49137 whole entry, the tested form may be a part): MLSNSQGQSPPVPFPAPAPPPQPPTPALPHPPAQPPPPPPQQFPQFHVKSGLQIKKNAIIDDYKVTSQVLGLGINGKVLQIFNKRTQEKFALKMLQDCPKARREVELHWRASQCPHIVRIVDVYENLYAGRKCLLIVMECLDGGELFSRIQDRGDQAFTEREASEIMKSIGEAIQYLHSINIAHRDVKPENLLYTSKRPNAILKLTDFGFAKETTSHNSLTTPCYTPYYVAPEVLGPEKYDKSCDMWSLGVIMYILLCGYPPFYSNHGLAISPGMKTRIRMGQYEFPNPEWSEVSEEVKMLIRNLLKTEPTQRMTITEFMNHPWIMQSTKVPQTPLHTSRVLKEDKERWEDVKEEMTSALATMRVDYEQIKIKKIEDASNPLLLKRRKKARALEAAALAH

[7] = target: T1, Tyrosine-protein kinase Mer (Homo sapiens, UniProt Q12866); experiment: Inhibition of Mer (unknown origin)
T1 sequence (Q12866 whole entry): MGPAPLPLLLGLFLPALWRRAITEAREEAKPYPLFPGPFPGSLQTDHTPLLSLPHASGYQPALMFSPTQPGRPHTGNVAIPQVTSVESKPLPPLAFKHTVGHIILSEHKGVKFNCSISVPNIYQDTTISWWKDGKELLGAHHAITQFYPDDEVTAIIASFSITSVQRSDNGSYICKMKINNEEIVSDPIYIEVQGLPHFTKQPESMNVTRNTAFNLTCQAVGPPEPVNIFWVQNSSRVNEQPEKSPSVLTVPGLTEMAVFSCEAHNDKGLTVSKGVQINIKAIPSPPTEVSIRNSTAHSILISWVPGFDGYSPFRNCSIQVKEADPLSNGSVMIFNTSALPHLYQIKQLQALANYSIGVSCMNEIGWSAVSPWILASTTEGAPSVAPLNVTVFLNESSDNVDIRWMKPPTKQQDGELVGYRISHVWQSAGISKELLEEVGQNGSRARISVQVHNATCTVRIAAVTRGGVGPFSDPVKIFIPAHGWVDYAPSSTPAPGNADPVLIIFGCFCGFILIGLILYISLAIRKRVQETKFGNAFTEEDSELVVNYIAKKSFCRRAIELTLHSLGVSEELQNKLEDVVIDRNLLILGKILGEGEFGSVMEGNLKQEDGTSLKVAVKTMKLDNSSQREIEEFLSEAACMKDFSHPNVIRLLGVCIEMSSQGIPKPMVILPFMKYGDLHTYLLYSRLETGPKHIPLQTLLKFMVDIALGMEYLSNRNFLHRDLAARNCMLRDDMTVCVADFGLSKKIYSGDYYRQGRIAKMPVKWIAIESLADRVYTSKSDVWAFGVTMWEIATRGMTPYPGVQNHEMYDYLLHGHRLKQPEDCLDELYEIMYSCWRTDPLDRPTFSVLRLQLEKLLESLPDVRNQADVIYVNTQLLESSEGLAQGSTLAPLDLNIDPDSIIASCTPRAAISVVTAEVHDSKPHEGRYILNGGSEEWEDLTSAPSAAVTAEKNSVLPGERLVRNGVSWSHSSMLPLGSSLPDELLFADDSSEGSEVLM
Summary of the method: (§3)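 Kinase panel: 200 kinases were first screened at 1 μM inhibitor for percent inhibition. Those above 50% inhibition were then titrated for IC50. MgATP was fixed at the Km(app) determined for each enzyme.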

[8] = Antiinflammatory activity in human PBMC cells assessed as inhibition of LPS induced TNF alpha production preincubated for 1 hr followed by LPS stimulation and measured after 16 hrs by MSD analysis; format: functional, cell-based
[9] = Plasma concentration in po dosed LPS-induced Lewis rat model at ED50 concentration measured after 5.5 hrs of initial dose by LC-MS/MS analysis; format: ADME, organism-based
Summary of the method: (§4)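 Male Lewis rats (225-250 g, 5 per group) were fasted 18 h, then dosed orally at 0.2-60 mg/kg as a suspension in 0.5% methylcellulose/0.025% Tween 20. LPS 1 mg/kg was given i.v. 4 h later. Blood was taken by cardiac puncture 90 min after LPS. Serum TNFα was read by ELISA and drug by LC-MS/MS, three independent experiments. 4-parameter fit. Unbound values were corrected with measured rat plasma protein binding.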

[10] = target: Cyclin-dependent kinase 5/CDK5 activator 1 (Homo sapiens, UniProt Q00535); experiment: Inhibition of CDK5/p35 (unknown origin); format: protein-complex assay; summary of the method: as §3
Sequence of Cyclin-dependent kinase 5/CDK5 activator 1 (Q00535 whole entry): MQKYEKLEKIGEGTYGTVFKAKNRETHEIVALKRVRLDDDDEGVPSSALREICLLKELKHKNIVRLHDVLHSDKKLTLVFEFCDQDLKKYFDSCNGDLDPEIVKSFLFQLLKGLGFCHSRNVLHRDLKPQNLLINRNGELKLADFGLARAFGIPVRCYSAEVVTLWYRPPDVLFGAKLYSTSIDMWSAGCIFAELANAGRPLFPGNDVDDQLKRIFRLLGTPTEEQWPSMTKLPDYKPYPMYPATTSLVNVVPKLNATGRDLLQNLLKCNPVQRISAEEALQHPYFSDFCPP
Sequence of Cyclin-dependent kinase 5/CDK5 activator 1 (Q15078 whole entry, further chain): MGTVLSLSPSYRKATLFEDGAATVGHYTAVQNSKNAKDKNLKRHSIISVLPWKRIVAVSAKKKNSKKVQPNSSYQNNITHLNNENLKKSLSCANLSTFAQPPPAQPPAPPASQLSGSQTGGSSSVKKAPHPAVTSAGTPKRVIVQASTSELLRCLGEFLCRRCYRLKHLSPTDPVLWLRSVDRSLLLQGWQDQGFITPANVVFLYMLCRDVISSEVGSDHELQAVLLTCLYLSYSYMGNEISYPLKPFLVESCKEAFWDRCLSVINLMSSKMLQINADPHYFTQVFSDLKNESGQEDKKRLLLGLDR

[11] = AUC in chronic SCW-induced arthritis Lewis rat model plasma at ED50 concentration; format: ADME, cell-free
Summary of the method: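 Female Lewis rats (125-140 g) received a single i.p. streptococcal cell wall injection. Animals showing the acute phase were pooled, 4-8 per group over three experiments. Dosing was oral gavage b.i.d., days 10-21, in methylcellulose-Tween-20 vehicle. Hind paw volume was read by displacement plethysmometer on day 21, as % inhibition of swelling. Plasma was sampled up to 11 h after the last dose, 3 rats per dose. ED values came from fitted curves.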

[12] = Inhibition of IL-6 production in LPS induced human Whole blood cell preincubated with compound for 1 hr followed by LPS induction and measured after 16 hrs; format: functional, cell-based; summary of the method: as §1
[13] = target: MAP kinase-interacting serine/threonine-protein kinase 2 (Homo sapiens, UniProt Q9HBH9); experiment: Inhibition of recombinant MNK2 (unknown origin) using KKKALSRQLSVAA as substrate incubated for 1 hr followed by substrate addition in presence of ATP
Sequence of MAP kinase-interacting serine/threonine-protein kinase 2 (Q9HBH9 whole entry): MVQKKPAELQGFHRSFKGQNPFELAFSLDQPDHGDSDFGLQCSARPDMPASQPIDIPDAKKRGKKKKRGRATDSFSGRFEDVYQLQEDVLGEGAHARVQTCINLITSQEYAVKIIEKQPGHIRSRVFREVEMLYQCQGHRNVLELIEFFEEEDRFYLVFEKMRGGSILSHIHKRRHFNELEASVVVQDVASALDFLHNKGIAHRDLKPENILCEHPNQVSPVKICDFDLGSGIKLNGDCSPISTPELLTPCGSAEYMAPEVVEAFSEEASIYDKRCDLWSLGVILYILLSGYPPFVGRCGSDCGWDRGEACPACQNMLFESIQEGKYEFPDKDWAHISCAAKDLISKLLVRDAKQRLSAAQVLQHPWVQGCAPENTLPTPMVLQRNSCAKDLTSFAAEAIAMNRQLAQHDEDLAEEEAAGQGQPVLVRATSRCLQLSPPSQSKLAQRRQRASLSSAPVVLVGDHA
Summary of the method: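 Recombinant MAPKAP kinase was first activated with activated p38α (1:50 molar ratio) and 250 μM ATP for 1 hr at 30°C. Activity was then assayed at Km(app) MgATP by ion-exchange separation of 33P-labeled product peptide. IC50 was taken from duplicate experiments.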

[14] = Volume of distribution at steady state in Sprague-Dawley rat measured upto 24 hrs by […] analysis; format: ADME; details: in vivo, read-out: Vdss; summary of the method: as §2
[15] = Inhibition of AMPK (unknown origin); design: species or system Homo sapiens
[16] = Unbound plasma concentration in po dosed LPS-induced Lewis rat model at ED80 concentration measured after 5.5 hrs of initial dose by LC-MS/MS analysis; format: ADME, organism-based; details: in vivo; summary of the method: as §4

- pIC50 [1]: 5.71
- pIC50 [4]: < 4.60
- clearance [5]: 10.3 mL/min/kg
- pKi [6]: 8.52
- pIC50 [7]: 7.12
- pIC50 [8]: 6.67
- concentration at 5.5 h [9]: 1400 nM
- pIC50 [10]: 6.04
- AUC [11]: 34 µM·h
- pIC50 [12]: 4.99
- pIC50 [13]: 6.83
- Vd [14]: 1.5 L/kg
- pIC50 [15]: 6.93
- Cp(f) [16]: 340 nM
SMILES: Cc1ccc(-c2ccc3c(ccc4sc5c(c43)NC[C@@H](C)NC5=O)n2)cn1
- Activity [2]: Non-Toxic
- Activity [3]: Non-Toxic
